This note sets out measurements from ChEMBL document CHEMBL1131117, “Pyrimidine thioethers: a novel class of HIV-1 reverse transcriptase inhibitors with activity against BHAP-resistant HIV” (J Med Chem, 1998).

The subject of test [1] is Human immunodeficiency virus type 1 reverse transcriptase (Human immunodeficiency virus 1), Q72547 [P236L]. Description: Inhibitory activity against HIV-1 reverse transcriptase (P236L) at 10 uM dose. The gist of the method: (§1)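 Recombinant HIV-1 RT homodimers (wild type or P236L mutant) were tested with compound at a single 10 µM concentration and reported as % inhibition. Reactions ran at 28 °C for 10 min and were stopped with 10% trichloroacetic acid. Acid-precipitated product was collected on glass fibre filters and counted for radioactivity.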

Test [2] has as its target Human immunodeficiency virus type 1 reverse transcriptase (Human immunodeficiency virus 1) (UniProt Q72547). Description: Inhibitory activity against HIV-1 reverse transcriptase (wild type) at 10 uM dose. The gist of the method:
as §1

The subject of test [3] is Human immunodeficiency virus type 1 reverse transcriptase (Human immunodeficiency virus 1), Q72547 [P236L]. Nature of the test: inhibitory activity against HIV-1 reverse transcriptase (P236L) at 10 uM dose (IC50 determined in 8 drug concentrations). Put shortly: (§2)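 HIV-1 RT homodimers (wild type or P236L) were assayed by radiolabel incorporation at 28 °C for 10 min and stopped with 10% trichloroacetic acid. Acid-insoluble product was filter-captured and counted. IC50 was derived from inhibition measured at eight drug concentrations.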

In test [4] the target is Human immunodeficiency virus type 1 reverse transcriptase (Human immunodeficiency virus 1, UniProt Q72547, P236L). Description: Inhibition of HIV-1 reverse transcriptase (P236L). Put shortly:
as §2

The target in test [5] is Human immunodeficiency virus type 1 reverse transcriptase (Human immunodeficiency virus 1) (UniProt Q72547). Description: inhibitory activity against HIV-1 reverse transcriptase (wild type) at 10 uM dose (IC50 determined in 8 drug concentrations). The gist of the method: as §2
Test [6] relates to MT4. Nature of the test: concentration of drug that inhibited p24 production by 90% in infected MT-4 cells against HIV-1MF-DLV. It counts as functional. The conditions noted are these: Homo sapiens.
Test [7] has as its system MT4. Nature of the test: concentration of drug that inhibited p24 production by 90% in infected MT-4 cells against HIV-1-WT. The conditions noted are these: Homo sapiens. Type of test: functional.
Test [8] has as its target Human immunodeficiency virus type 1 reverse transcriptase (Human immunodeficiency virus 1, UniProt Q72547). Nature of the test: Inhibition of HIV-1 reverse transcriptase (wild type). Put shortly: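 Wild-type HIV-1 RT homodimer run at 28 °C for 10 min. The reaction is stopped with 10% (v/v) trichloroacetic acid, and the acid-precipitated product is collected on glass fiber filters and counted for radioactivity. Compounds are screened as % inhibition at 10 µM, and IC50 values are determined from eight drug concentrations.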

Test [9] addresses Human immunodeficiency virus type 1 reverse transcriptase (Human immunodeficiency virus 1) (UniProt Q72547). Nature of the test: inhibitory activity against HIV-1 reverse transcriptase (wild type) at 10 uM dose. The gist of the method:
as §1

Usually inhibition stands for the percentage by which the read-out fell short of the control. As to `Cc1cc(N)nc(SCc2ccccc2)n1`, the inhibition in [1] is 4%; in test [2], 0%.
In the same order, the values of `N#Cc1cc(N)nc(SCc2ccc3ccccc3c2)n1` are 93% and 84%.
As a reminder, the IC50 is the concentration that gives 50% inhibition. The IC90 is the concentration at which the effect reaches the 90% level. A high value points to weaker potency. In the case of `CN(C)C(=O)/C=C/CSc1nc(N)cc(Cl)n1`, the inhibition in [3] and in test [5] was 99% throughout. The IC50 in test [4] was determined as 70 nM; in test [8], 200 nM. For the same molecule, the figures for the IC90 in the test on MT4 [6] and in the test with MT4 [7] were 740 nM and 90 nM, respectively.
As to `Nc1cc(Cl)nc(SCc2ccc3c(c2)OCO3)n1`, the inhibition in test [1] came out at 95%; in test [2], 82%.
Take `Nc1cc(Cl)nc([S+]([O-])Cc2cccc(Br)c2)n1` (stereo not given): the inhibition in test [1] worked out at 40%.
Consider `Nc1cc(Cl)nc(SC/C=C/c2ccccc2)n1`, for which the inhibition in test [1] was found to be 98%; in test [2] it was 96%. Besides, the IC50 is 70 nM in test [4] and 190 nM in test [8]. The IC90 in the test with MT4 [6] stood at 5050 nM; with MT4 [7] it was 150 nM.
With `Cc1cccc(CSc2nc(N)cc(Cl)n2)c1`, the inhibition in test [3] turned out to be 98%; in [5] it was 96%. Moreover, the values for the IC50 in test [4] and in test [8] were 50 nM and 280 nM, respectively. Besides, the IC90 stood at 1760 nM in the test on MT4 [6] and 110 nM in the test with MT4 [7].
Turning to `Nc1cc(Cl)nc(SCC2CCCCC2)n1`, the inhibition in test [1] came to 13%; in test [2], 37%.
As for `Nc1cc(Cl)nc(SCc2cccc(I)c2)n1`, the inhibition in test [1] is 89%.
Regarding `Nc1cc(Cl)nc(SCc2cccc(Br)c2)n1`, the inhibition in test [1] came to 97%; in test [2] it was 94%. For the same molecule, the IC50 stood at 140 nM in test [4] and 760 nM in test [8]. The IC90 in the test with MT4 [6] was 4520 nM; in the test with MT4 [7] it was 350 nM.
On to `COC(=O)/C=C/CSc1nc(N)cc(Cl)n1`, for which the inhibition in [1] is 93%; in test [2] it was 78%. Moreover, the IC50 amounted to 930 nM in test [4] and 5250 nM in test [8].
`C/C=C/CSc1nc(N)cc(Cl)n1`: the figures for the inhibition in [1] and in [2] were 47% and 5%, respectively.
In the same order, the values of `Clc1cc(Cl)nc(SCc2ccc3ccccc3c2)n1` are 23% and 0%.
Molecule `Nc1cc(Cl)nc(SCc2cccc(F)c2)n1` registered an inhibition in test [1] of 79%.
For the molecule `Clc1ccnc(SCc2ccc3ccccc3c2)n1`, the inhibition in test [1] is 86%; in test [2], 61%.
In the case of `CC(=O)Nc1cc(Cl)nc(SCc2ccc3ccccc3c2)n1`, the inhibition was 53% in test [1] and 30% in [2].
In the same order, the values of `CCNC(=O)/C=C/CSc1nc(N)cc(Cl)n1` are 55% and 40%.
With `Nc1cc(Cl)nc(S(=O)(=O)Cc2cccc(Br)c2)n1`, the inhibition in test [1] is 14%.
As to `Clc1cc(NC2CCCCC2)nc(SCc2ccccc2)n1`, the inhibition turned out to be 6% in test [1] and 26% in test [2].
For `Nc1cc(Cl)nc(SCC(=O)O)n1`, the inhibition in test [1] and in [2] was 0% throughout.
Consider `CC(C)(C)c1ccc(CSc2nc(N)cc(Cl)n2)cc1`, for which the inhibition in test [1] was 56%; in [2], 37%.
With `Nc1cc(Cl)nc(SCCc2ccccc2)n1`, the inhibition was 12% in test [1] and 33% in [2].
As to `CCN(CC)C(=O)/C=C/CSc1nc(N)cc(Cl)n1`, the results for the inhibition in [3] and in [5] were 99% and 98%, respectively. For the same molecule, the IC50 was found to be 50 nM in [4] and 60 nM in test [8]. The IC90 in the test on MT4 [6] turned out to be 110 nM; with MT4 [7], 20 nM.
As to `Cc1ccc(CSc2nc(N)cc(Cl)n2)cc1`, the inhibition amounted to 5% in [1] and 3% in test [2].
Regarding `Nc1cc(C(F)(F)F)nc(SCc2ccc3ccccc3c2)n1`, the inhibition in [1] and in test [2] was 94% throughout. Besides, the IC50 worked out at 430 nM in test [4] and 290 nM in test [8].
Consider `CC1(C)CCC(C)(C)c2cc(CSc3nc(N)cc(Cl)n3)ccc21`, for which the inhibition came to 23% in test [1] and 7% in test [2].
Take `COC(=O)c1cccc(CSc2nc(N)cc(Cl)n2)c1`: the values for the inhibition in test [1] and in test [2] were 94% and 93%, respectively. Moreover, the IC50 in test [4] was 230 nM; in test [8], 330 nM.
`Nc1cc(Cl)nc(SCc2ccc3ccccc3c2)n1`: the inhibition in [3] was found to be 96%; in test [5], 87%. Also, the IC50 in [4] came to 150 nM; in test [8], 460 nM. The IC90 worked out at 2760 nM in the test on MT4 [6] and 220 nM with MT4 [7].
As for `Nc1cc(Cl)nc(OCc2cccc3ccccc23)n1`, the inhibition in test [1] amounted to 67%; in test [2] it was 2%.
In the same order, the values of `Nc1cc(Cl)nc(OCc2ccc3ccccc3c2)n1` are 80% and 63%.
On to `CCCNc1cc(Cl)nc(SCc2ccccc2)n1`, for which the values for the inhibition in test [1] and in test [2] were 30% and 14%, respectively.
In the same order, the values of `CCN(CC)C(=O)CSc1nc(N)cc(Cl)n1` are 14% and 14%.
In the same order, the values of `CCOC(=O)c1cc(N)nc(SCc2ccc3ccccc3c2)n1` are 24% and 17%.
Consider `Cc1cccc(COc2nc(N)cc(Cl)n2)c1`, for which the inhibition in [1] was found to be 72%; in [2] it was 25%.
In the same order, the values of `Cc1ccccc1CSc1nc(N)cc(Cl)n1` are 0% and 2%.
As to `Nc1cc(Cl)nc(SCc2ccc(Cl)c(Cl)c2)n1`, the results for the inhibition in test [1] and in test [2] were 94% and 80%, respectively. The half-inhibitory concentration (IC50) in [4] amounted to 62 nM; in test [8], 490 nM.
With `COC(=O)c1ccc(CSc2nc(N)cc(Cl)n2)cc1`, the inhibition in test [1] was 15%; in test [2] it was 6%.
As for `Nc1cc(Cl)nc(SCc2cc(Br)cc(Br)c2)n1`, in test [1], the inhibition came out at 73%.
`Nc1cc(Cl)nc(SCc2cc(Cl)cc(Cl)c2)n1` gave an inhibition in test [1] of 65%.
On the same count and under the same terms, to `Nc1cc(Cl)nc(SCc2cccc(Cl)c2)n1` belongs 65%.
Turning to `Nc1cc(Cl)nc(SCc2ccccc2)n1`, the IC50 was determined as 1470 nM in [4] and 6660 nM in test [8].
Turning to `Clc1cc(-n2ccnc2)nc(SCc2ccc3ccccc3c2)n1`, the inhibition in test [1] is 17%; in test [2], 12%.
In the same order, the values of `Nc1cc(Cl)nc(OCc2ccccc2)n1` are 44% and 1%.
As for `Nc1cc(Cl)nc(SCC2=CCCc3ccccc32)n1`, the figures for the inhibition in [1] and in test [2] were 88% and 47%, respectively. Moreover, the results for the IC50 in test [4] and in test [8] were 600 nM and 16000 nM, respectively.
Turning to `Nc1cc(Cl)nc(CCc2ccc3ccccc3c2)n1`, in test [1], the inhibition stood at 12%.
For the molecule `CCCCCCCCCSc1nc(N)cc(Cl)n1`, the inhibition in test [1] and in test [2] was 0% in each case.
For the molecule `Nc1cc(Cl)nc(SCc2cccc3ccccc23)n1`, the inhibition in test [1] stood at 96%; in test [2] it was 89%.
On to `NNc1cc(Cl)nc(SCc2ccccc2)n1`, for which, in [1], the inhibition turned out to be 31%.
As for `Nc1cc(Cl)nc(SCC2=Cc3ccccc3CC2)n1`, the inhibition was determined as 87% in test [1] and 71% in [2].
In the same order, the values of `Nc1cc(Cl)nc(SCc2cccc(C(F)(F)F)c2)n1` are 91% and 80%.
Regarding `Nc1cc(Cl)nc([S+]([O-])Cc2ccc3ccccc3c2)n1` (stereo not given), the inhibition in test [1] stood at 75%; in [2], 45%.
In the same order, the values of `Nc1cc(Cl)nc(SCc2ccc(-c3ccccc3)cc2)n1` are 20% and 8%.
In the same order, the values of `COc1ccc(CSc2nc(N)cc(Cl)n2)cc1` are 63% and 25%.
In the same order, the values of `Clc1cc(Cl)nc(SCc2ccccc2)n1` are 25% and 19%.
For `OCCCNc1cc(Cl)nc(SCc2ccccc2)n1`, the inhibition in [1] stood at 3%; in test [2], 17%.
In turn, `Clc1cc(-c2ccccc2)nc(SCc2ccc3ccccc3c2)n1` showed an inhibition in test [1] of 5%.
In the case of `Nc1cc(Cl)nc(NCc2ccc3ccccc3c2)n1`, the inhibition in [1] is 17%; in test [2], 9%.
Regarding `Nc1cc(N2CCCC2)nc(SCc2ccccc2)n1`, the values for the inhibition in [1] and in test [2] were 0% and 3%, respectively.
In the same order, the values of `Clc1cc(N2CCCC2)nc(SCc2ccccc2)n1` are 41% and 35%.
Turning to `Nc1cc(O)nc(SCc2ccc3ccccc3c2)n1`, the inhibition in test [1] turned out to be 4%; in test [2], 10%.
In the same order, the values of `Clc1cc(N2CCCCC2)nc(SCc2ccccc2)n1` are 47% and 47%.
In the case of `Nc1ccnc(SCc2ccc3ccccc3c2)n1`, the inhibition in test [1] was 71%; in [9], 50%.
For the molecule `CCOC(=O)CCSc1nc(N)cc(Cl)n1`, the results for the inhibition in test [1] and in test [2] were 7% and 11%, respectively.
